The values below come from ChEMBL document CHEMBL4017538, “Vitamin D Analogues with a p-Hydroxyphenyl Group at the C25 Position: Crystal Structure of Vitamin D Receptor Ligand-Binding Domain Complexed with the Ligand Explains the Mechanism Underlying Full Antagonistic Action” (J Med Chem, 2017).

Calls of active or inactive are those of the source. The rule behind the calls is not given here.

The target in assay [1] is T1, Vitamin D3 receptor (Homo sapiens) (UniProt P11473).
T1 sequence (whole entry): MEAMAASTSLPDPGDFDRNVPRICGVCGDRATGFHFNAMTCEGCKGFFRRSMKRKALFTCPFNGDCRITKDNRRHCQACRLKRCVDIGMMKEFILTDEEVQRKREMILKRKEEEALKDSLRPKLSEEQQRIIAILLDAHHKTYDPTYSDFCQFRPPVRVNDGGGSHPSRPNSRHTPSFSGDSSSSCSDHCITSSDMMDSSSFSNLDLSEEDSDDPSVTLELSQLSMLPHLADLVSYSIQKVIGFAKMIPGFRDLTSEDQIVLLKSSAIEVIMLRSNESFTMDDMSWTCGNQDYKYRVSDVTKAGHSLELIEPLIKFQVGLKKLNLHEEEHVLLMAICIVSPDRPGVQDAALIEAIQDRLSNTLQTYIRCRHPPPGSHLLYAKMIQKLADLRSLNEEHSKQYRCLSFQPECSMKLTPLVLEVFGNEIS
In words: Ratio of 1,25-(OH)2D3 IC50 to test compound IC50 for displacement of [3H]-1,25-(OH)2D3 from N-terminal GST-tagged human recombinant vitamin D receptor ligand binding domain expressed in Escherichia coli BL21 (DE3) pLys S after 16 hrs. For orientation: In a radioligand displacement assay an active substance lowers the binding of a labelled ligand.

The target in assay [2] is T2, Vitamin D3 receptor (Homo sapiens, UniProt P11473).
T2 sequence (P11473 whole entry): T1 sequence (whole entry)
In words: Displacement of [3H]-1,25-(OH)2D3 from N-terminal GST-tagged human recombinant vitamin D receptor ligand binding domain expressed in Escherichia coli BL21 (DE3) pLys S after 16 hrs.

Assay [3] concerns the target T1, Vitamin D3 receptor (Homo sapiens). In words: Partial agonist activity at human vitamin D receptor expressed in HEK293 cells after 16 hrs by dual luciferase reporter gene assay. Format: cell-based. Summed up:
(§1)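 Cells were co-transfected with full-length human VDR expression plasmid (pCMX-hVDR), a luciferase reporter carrying three copies of mouse osteopontin VDRE (SPPx3-TK-Luc), and a sea pansy luciferase internal control (pRL-CMV), then read by dual luciferase assay. Activity is scaled so that 10−8 M 1,25D3 equals 1 in Cos7 and 10−9 M 1,25D3 equals 1 in HEK293. Inhibition was tested in the presence of 1,25D3.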
(In general: A reporter such as luciferase makes a cellular process visible.)

For assay [4] the target is unchanged. In words: Antagonist activity at human vitamin D receptor expressed in African green monkey COS7 cells assessed as inhibition of 1,25D3-induced transactivation after 16 hrs by dual luciferase reporter gene assay. The assay is classed as cell-based. In short, it runs like this:
as §1

Assay [5] shares this target. Kind of assay: Agonist activity at human vitamin D receptor expressed in African green monkey COS7 cells after 16 hrs by dual luciferase reporter gene assay. The assay is classed as cell-based. In short, it runs like this:
as §1

Assay [6] has the same target. In words: Antagonist activity at VP16-fused human vitamin D receptor in HEK293 cells assessed as inhibition of ligand-induced GAL4-fused RXRalpha recruitment by dual luciferase assay. The assay is classed as cell-based.
For assay [7], the target named is T2, Vitamin D3 receptor.
The target in assay [8] is T1, Vitamin D3 receptor (Homo sapiens). Kind of assay: Antagonist activity at VP16-fused human vitamin D receptor in HEK293 cells assessed as inhibition of ligand-induced GAL4-fused SRC1 coactivator recruitment by dual luciferase assay. Format: cell-based.

Regarding `C=C1[C@H](O)CC(=C/C=C2\CCC[C@]3(C)[C@@H]([C@H](C)CCCC(OC)c4ccc(O)cc4)CC[C@@H]23)C[C@H]1O` (stereo partly specified), the relative affinity (IC50 ref/IC50 test) in assay [1] was found to be 0.0049. For the same compound, the IC50 (commonly the point on the concentration scale where inhibition reaches its midpoint) at Vitamin D3 receptor [2] was 102 nM.
Regarding `C=C1[C@H](O)CC(=C/C=C2\CCC[C@]3(C)[C@@H]([C@H](C)[C@@H](CCCC)CCC(OC)c4ccc(O)cc4)CC[C@@H]23)C[C@H]1O` (stereo partly specified), in assay [1], the relative affinity (IC50 ref/IC50 test) turned out to be 0.031. Moreover, on Vitamin D3 receptor [2], the IC50 turned out to be 23 nM. For the same compound, in assay [3], the outcome was Active. Also, in assay [4], the “antagonist activity (qualitative)” value is “Active”.
With `C=C1[C@H](O)CC(=C/C=C2\CCC[C@]3(C)[C@@H]([C@H](C)[C@@H](CCCC)CCC(O)(c4ccc(O)cc4)c4ccc(O)cc4)CC[C@@H]23)C[C@H]1O`, the relative affinity (IC50 ref/IC50 test) in assay [1] was found to be 0.0042. For the same compound, the outcome in assay [5] was inactive. Besides, in assay [6], the inhibition result is “inactive”. The IC50 amounted to 400 nM against Vitamin D3 receptor [7] and 130 nM on Vitamin D3 receptor [2]. In assay [8], the inhibition entry is “Active”.
In the case of `C=C1[C@H](O)CC(=C/C=C2\CCC[C@]3(C)[C@@H]([C@H](C)[C@@H](CCCC)CCC(O)c4ccc(O)cc4)CC[C@@H]23)C[C@H]1O` (stereo partly specified), the relative affinity (IC50 ref/IC50 test) in assay [1] came out at 0.0094. Moreover, in assay [5], the outcome was inactive. The IC50 on Vitamin D3 receptor [2] was found to be 17 nM. Moreover, the result in assay [3] was Active. Moreover, the “antagonist activity (qualitative)” value in assay [4] is “Dose-dependent effect”.
Turning to `C=C1[C@H](O)CC(=C/C=C2\CCC[C@]3(C)[C@@H]([C@H](C)[C@@H](CCCC)CCC(=O)c4ccc(O)cc4)CC[C@@H]23)C[C@H]1O`, the relative affinity (IC50 ref/IC50 test) in assay [1] amounted to 0.028. Besides, the outcome in assay [5] was inactive. In addition, in assay [6], the inhibition result was “inactive”. In addition, the IC50 on Vitamin D3 receptor [2] is 20 nM. Moreover, the inhibition result in assay [8] was “Active”.
Consider `C=C1[C@H](O)CC(=C/C=C2\CCC[C@]3(C)[C@@H]([C@H](C)CCCC(=O)c4ccc(O)cc4)CC[C@@H]23)C[C@H]1O`, for which the relative affinity (IC50 ref/IC50 test) in assay [1] stood at 0.006. Also, the IC50 on Vitamin D3 receptor [2] was found to be 84 nM. Also, the result in assay [3] was Active. The “antagonist activity (qualitative)” value in assay [4] is “Active”.
With `C=C1[C@H](O)CC(=C/C=C2\CCC[C@]3(C)[C@@H]([C@H](C)CCCC(O)c4ccc(O)cc4)CC[C@@H]23)C[C@H]1O` (stereo partly specified), in assay [1], the relative affinity (IC50 ref/IC50 test) was 0.0044. Further, the IC50 on Vitamin D3 receptor [2] was found to be 36 nM. Moreover, the result in assay [3] was Active. Further, in assay [4], the “antagonist activity (qualitative)” value was “Active”.
Turning to `C=C1[C@H](O)CC(=C/C=C2\CCC[C@]3(C)[C@@H]([C@H](C)CCCC(O)(c4ccc(O)cc4)c4ccc(O)cc4)CC[C@@H]23)C[C@H]1O`, the relative affinity (IC50 ref/IC50 test) in assay [1] is 0.00096. Moreover, the result in assay [5] was inactive. Moreover, the inhibition entry in assay [6] and in assay [8] was “Active” each time. The IC50 at Vitamin D3 receptor [7] was determined as 800 nM; on Vitamin D3 receptor [2] it was 520 nM.
